Results as given in ChEMBL document CHEMBL1123102, “Synthesis and anthelmintic activity of 5(6)-(benzimidazol-2-ylcarbamoyl) and (4-substituted piperazin-1-yl)benzimidazoles” (1985).

What was measured:
Rattus norvegicus [1] = assay: Antifilarial activity evaluated as (percent death of adult worms on a day 42) against Litomosoides carinii in Coton rat, at a dose (6 mg/kg X 5) administered intraperitoneally; Nil; assay type: functional, organism-based
How it was run: (§1)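 Cotton rats (Sigmodon hispidus) were infected with L. carinii through the vector Liponyssus bacoti. At the end of the prepatent period, animals with at least 250 microfilariae per blood sample were selected, 3–4 per experiment. Drug in water or Tween 80 suspension was given ip daily for 5 days. Blood smears were taken weekly up to 6 weeks. On day 42, animals were killed and the condition of adult male and female worms assessed.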

Rattus norvegicus [2] = assay: Antifilarial activity evaluated as (percent reduction of microfilariae) against Litomosoides carinii in Coton rat, at a dose (6 mg/kg X 5) administered intraperitoneally; assay type: functional
How it was run: (§2)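 Cotton rats (Sigmodon hispidus) infected with L. carinii by vector mite (Liponyssus bacoti) transmission. Animals with ≥250 microfilariae per 5 µL blood after prepatency were used, 3–4 per experiment. Drug was given i.p. in water or Tween 80 suspension daily for 5 days. Blood smears were read weekly up to 6 weeks. Adult worms were examined at sacrifice on day 42.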

Rattus norvegicus [3] = assay: Antifilarial activity evaluated as (persistance of microfilaricidal effect)against Litomosoides carinii in Coton rat, at a dose (6 mg/kg X 5)administered intraperitoneally; assay type: functional; how it was run: as §2
Rattus norvegicus [4] = assay: Antitapeworm activity evaluated as reduction of worms with scolices against Hymenolepis nana in rat (dose 250 mg/kg X 3) administered orally; assay type: functional; conditions: route oral
How it was run: (§3)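 Newly weaned male albino rats (Freiburg strain, 25–30 g) were infected orally with 200 viable H. nana ova. Those passing eggs on day 17 were treated orally, 3–5 per group, three daily doses after a 5–6 h fast. Rats were fasted again on day 3 of treatment and sacrificed. Worms with scolices and worm-free animals were scored.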

Rattus norvegicus [5] = assay: Antitapeworm activity evaluated as reduction of worms with scolices against Hymenolepis nana in rat (dose 50 mg/kg X 3)administered orally; assay type: functional; conditions: route oral; how it was run: as §3
Rattus norvegicus [6] = assay: Antitapeworm activity evaluated as reduction of worms with scolices against Hymenolepis nana in rat (dose 100 mg/kg X 3)administered orally; assay type: functional; conditions: route oral; how it was run: as §3
Rattus norvegicus [7] = assay: Antitapeworm activity evaluated as (percent animal freed of worms) against Hymenolepis nana in rat (dose 100 mg/kg X 3)administered orally; assay type: functional; conditions: route oral; how it was run: as §3
Rattus norvegicus [8] = assay: Antitapeworm activity evaluated as(percent animal freed of worms) against Hymenolepis nana in rat ( dose 250 mg/kg X 3)administered orally; assay type: functional; conditions: route oral; how it was run: as §3
Rattus norvegicus [9] = assay: Antitapeworm activity evaluated as(percent animal freed of worms) against Hymenolepis nana in rat (dose 50 mg/kg X 3)administered orally; assay type: functional; conditions: route oral; how it was run: as §3
Rattus norvegicus [10] = assay: Antitapeworm activity evaluated as(percent animal freed of worms) against Hymenolepis nana in rat (dose 250 mg/kg X 3)administered orally; assay type: functional; conditions: route oral; how it was run: as §3
Rattus norvegicus [11] = assay: Antitapeworm activity evaluated as reduction of worms with scolices against Hymenolepis nana in rat ( dose 250 mg/kg X3 )administered orally; assay type: functional; conditions: route oral; how it was run: as §3
Rattus norvegicus [12] = assay: Antifilarial activity evaluated as (persistance of microfilaricidal effect)against Litomosoides carinii in Cotton rat, at a dose (30 mg/kg X 5) administered intraperitoneally; assay type: functional; how it was run: as §2
Rattus norvegicus [13] = assay: Antifilarial activity evaluated as (percent reduction of microfilariae) against Litomosoides carinii in Coton rat, at a dose (30 mg/kg X 5) administered intraperitoneally; assay type: functional; how it was run: as §2
Rattus norvegicus [14] = assay: Antifilarial activity evaluated as (percent death of adult worms on day 42) against Litomosoides carinii in Cotton rat, at a dose (30 mg/kg X 5) administered intraperitoneally; assay type: functional; how it was run: as §1
Rattus norvegicus [15] = assay: Antitapeworm activity evaluated as(percent animal freed of worms) against Hymenolepis nana in rat (dose 400 mg/kg X 3)administered orally; assay type: functional; conditions: route oral; how it was run: as §3
Rattus norvegicus [16] = assay: Antitapeworm activity evaluated as reduction of worms with scolices against Hymenolepis nana in rat ( dose 400 mg/kg X 3) administered orally; assay type: functional; conditions: route oral; how it was run: as §3
Rattus norvegicus [17] = assay: Antifilarial activity evaluated as (percent death of adult worms on day 42) against Litomosoides carinii in Coton rat, at a dose (30 mg/kg X 5) administered intraperitoneally; assay type: functional; how it was run: as §1
Rattus norvegicus [18] = assay: Antifilarial activity evaluated as (persistance of microfilaricidal effect) against Litomosoides carinii in Coton rat, at a dose (30 mg/kg X 5) administered intraperitoneally; assay type: functional; how it was run: as §2
Rattus norvegicus [19] = assay: Antitapeworm activity evaluated as reduction of worms with scolices against Hymenolepis nana in rat ( dose 250 mg/kg X 3) administered orally; assay type: functional; conditions: route oral; how it was run: as §3

For CCN(CC)C(=O)N1CCN(C)CC1 [DIETHYLCARBAMAZINE], the Death (Rattus norvegicus [1]) was “Nil”, the Removal (Rattus norvegicus [2]) was over 95% and the Activity (Rattus norvegicus [3]) was 7.
COC(=O)Nc1nc2cc(N3CCN(C(=O)c4ccccc4)CC3)ccc2[nH]1 gave a Reduction (Rattus norvegicus [4]) of 100%, a Reduction (Rattus norvegicus [5]) of 100% and a Reduction (Rattus norvegicus [6]) of 100%. The Reduction (Rattus norvegicus [7]) was 100%, the Reduction (Rattus norvegicus [8]) was 100% and the Reduction (Rattus norvegicus [9]) was 85%.
COC(=O)Nc1nc2cc(N3CCN(C(=O)c4ccco4)CC3)ccc2[nH]1 was tested, and the Reduction (Rattus norvegicus [10]) was 100%, the Reduction (Rattus norvegicus [11]) was 100% and the Activity (Rattus norvegicus [12]) was 42. For the same compound, the Removal (Rattus norvegicus [13]) was over 90% and the Death (Rattus norvegicus [14]) was 90%.
In the case of COC(=O)Nc1nc2cc(C(=O)c3ccccc3)ccc2[nH]1 [MEBENDAZOLE], the Reduction (Rattus norvegicus [15]) is reported as 0% and the Reduction (Rattus norvegicus [16]) is reported as 0%.
Work on CCN(CC)C(=O)N1CCN(c2ccc3[nH]c(NC(=O)OC)nc3c2)CC1 yielded a Reduction (Rattus norvegicus [10]) of 100%, a Death (Rattus norvegicus [17]) of 100% and an Activity (Rattus norvegicus [18]) of 42. The Removal (Rattus norvegicus [13]) was over 95% and the Reduction (Rattus norvegicus [19]) was 100%.
